Results: ChEMBL document CHEMBL1156767, “Indol-3-ylcycloalkyl ketones: effects of N1 substituted indole side chain variations on CB(2) cannabinoid receptor activity” (J Med Chem, 2010)

What follows are compounds tested against T1, Cannabinoid receptor 2 (Homo sapiens, UniProt P34972) (assay: Displacement of [3H]CP-55940 from human recombinant CB2 receptor expressed in HEK293 cells). Conditions: read-out: Ki.
Format: cell-based

T1 sequence (P34972 whole entry): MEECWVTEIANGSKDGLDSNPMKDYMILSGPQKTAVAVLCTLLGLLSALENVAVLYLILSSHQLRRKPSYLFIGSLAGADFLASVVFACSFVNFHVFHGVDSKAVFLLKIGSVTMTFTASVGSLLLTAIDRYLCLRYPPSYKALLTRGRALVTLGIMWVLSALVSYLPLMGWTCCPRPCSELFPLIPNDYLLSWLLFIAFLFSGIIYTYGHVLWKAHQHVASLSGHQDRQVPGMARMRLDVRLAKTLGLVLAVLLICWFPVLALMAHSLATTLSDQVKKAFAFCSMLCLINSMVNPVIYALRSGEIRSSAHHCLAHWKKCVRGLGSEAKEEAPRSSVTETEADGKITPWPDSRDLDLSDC

**Q.** With `O=C(c1cn(CC2CCOCC2)c2ccccc12)C12CC3CC(CC(C3)O1)C2` as the compound, how does the Ki read?
**A.** Its Ki is 5.9 nM.

**Q.** With `CCCCCn1cc(C(=O)C2C(C)(C)C2(C)C)c2ccccc21` as the compound, how does the Ki read?
**A.** The Ki was 1.8 nM.

**Q.** Which Ki does the source give for `O=C(c1cn(CC2CCOCC2)c2ccccc12)C12CC3CC(CC1C3)C2` here?
**A.** The Ki was 2.1 nM.

**Q.** `O=C(c1cn(CCN2CCOCC2)c2ccccc12)C12CC3CC(CC1C3)C2` was tested. Which Ki did it give?
**A.** Its Ki is 23 nM.

**Q.** Which Ki does the source give for `O=C(c1cn(CC2CCOCC2)c2ccccc12)[C@@H]1CC12CCCCC2` here?
**A.** The Ki was 2.6 nM.

**Q.** For `CC1(C)C(C(=O)c2cn(CCCC(F)(F)F)c3ccccc23)C1(C)C`, which Ki is on record?
**A.** Its Ki is 0.09 nM.

**Q.** For `CC1(C)C(C(=O)c2cn(CCc3ccsc3)c3ccccc23)C1(C)C`, which Ki is on record?
**A.** Its Ki is 1.8 nM.

**Q.** With `CC1(C)C(C(=O)c2cn(CCC3CCOCC3)c3ccccc23)C1(C)C` as the compound, how does the Ki read?
**A.** The Ki was 2.8 nM.

**Q.** `CC1(C(=O)c2cn(CC3CCOCC3)c3ccccc23)CC1(Cl)Cl` (stereo not given) was tested. Which Ki did it give?
**A.** The Ki was 181 nM.

**Q.** With `CC1(C)C(C(=O)c2cn(Cc3cccnc3)c3ccccc23)C1(C)C` as the compound, how does the Ki read?
**A.** Its Ki is 30 nM.

**Q.** With `CC1(C)C(C(=O)c2cn(C[C@H]3CCCO3)c3ccccc23)C1(C)C` as the compound, how does the Ki read?
**A.** Its Ki is 3.8 nM.

**Q.** How did the Ki turn out when `O=C(c1cn(CCN2CCOCC2)c2ccccc12)C1CCCCCC1` was run?
**A.** The Ki was 11 nM.

**Q.** For `CCCCn1cc(C(=O)C2C(C)(C)C2(C)C)c2ccccc21`, which Ki is on record?
**A.** The Ki was 2 nM.

These compounds were tested against Cannabinoid receptor 1 (Homo sapiens, UniProt P21554) (assay: Displacement of [3H]CP-55940 from human recombinant CB1 receptor expressed in CHO cells). Conditions: read-out: Ki.
Format: cell-based

Chain of Cannabinoid receptor 1 (P21554 whole entry): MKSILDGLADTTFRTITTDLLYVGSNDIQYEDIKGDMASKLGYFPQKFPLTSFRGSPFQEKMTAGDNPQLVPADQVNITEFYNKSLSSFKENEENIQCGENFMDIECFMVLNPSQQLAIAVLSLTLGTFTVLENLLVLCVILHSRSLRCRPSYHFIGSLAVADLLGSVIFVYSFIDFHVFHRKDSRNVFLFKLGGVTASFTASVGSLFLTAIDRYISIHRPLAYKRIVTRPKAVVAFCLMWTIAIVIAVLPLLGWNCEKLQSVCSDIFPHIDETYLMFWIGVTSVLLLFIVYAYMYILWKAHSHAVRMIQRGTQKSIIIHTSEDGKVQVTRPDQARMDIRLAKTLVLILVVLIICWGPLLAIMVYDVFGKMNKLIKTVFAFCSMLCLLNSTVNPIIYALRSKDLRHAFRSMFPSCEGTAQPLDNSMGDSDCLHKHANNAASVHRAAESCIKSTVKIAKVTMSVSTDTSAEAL

**Q.** With `O=C(c1cn(CC2CCOCC2)c2ccccc12)C12CC3CC(CC(C3)O1)C2` as the compound, how does the Ki read?
**A.** Its Ki is 538 nM.

**Q.** With `CCCCCn1cc(C(=O)C2C(C)(C)C2(C)C)c2ccccc21` as the compound, how does the Ki read?
**A.** The Ki was 150 nM.

**Q.** How did the Ki turn out when `O=C(c1cn(CC2CCOCC2)c2ccccc12)C12CC3CC(CC1C3)C2` was run?
**A.** Its Ki is 73 nM.

**Q.** With `O=C(c1cn(CCN2CCOCC2)c2ccccc12)C12CC3CC(CC1C3)C2` as the compound, how does the Ki read?
**A.** Its Ki is over 10000 nM.

**Q.** With `O=C(c1cn(CC2CCOCC2)c2ccccc12)[C@@H]1CC12CCCCC2` as the compound, how does the Ki read?
**A.** Its Ki is 62 nM.

**Q.** With `CC1(C)C(C(=O)c2cn(CCCC(F)(F)F)c3ccccc23)C1(C)C` as the compound, how does the Ki read?
**A.** The Ki was 15 nM.

**Q.** Which Ki does the source give for `CC1(C)C(C(=O)c2cn(CCc3ccsc3)c3ccccc23)C1(C)C` here?
**A.** The Ki was 148 nM.

**Q.** For `CC1(C)C(C(=O)c2cn(CCC3CCOCC3)c3ccccc23)C1(C)C`, which Ki is on record?
**A.** Its Ki is 92 nM.

**Q.** `CC1(C(=O)c2cn(CC3CCOCC3)c3ccccc23)CC1(Cl)Cl` (stereo not given) was tested. Which Ki did it give?
**A.** The Ki was 3360 nM.

**Q.** For `CC1(C)C(C(=O)c2cn(Cc3cccnc3)c3ccccc23)C1(C)C`, which Ki is on record?
**A.** Its Ki is 2030 nM.

**Q.** Which Ki does the source give for `CC1(C)C(C(=O)c2cn(C[C@H]3CCCO3)c3ccccc23)C1(C)C` here?
**A.** Its Ki is 720 nM.

**Q.** How did the Ki turn out when `O=C(c1cn(CCN2CCOCC2)c2ccccc12)C1CCCCCC1` was run?
**A.** Its Ki is 362 nM.

**Q.** With `CCCCn1cc(C(=O)C2C(C)(C)C2(C)C)c2ccccc21` as the compound, how does the Ki read?
**A.** Its Ki is 91 nM.

Organism: Homo sapiens
Assay: Selectivity ratio of Ki for human recombinant CB1 receptor to Ki for human recombinant CB2 receptor
Conditions: not given
In short: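 Membranes were from HEK cells stably expressing human CB2 and CHO cells stably expressing human CB1. Competition was run against 0.5 nM [3H]CP-55,940 in 50 mM Tris-HCl pH 7.4, 2.5 mM EDTA, 5 mM MgCl2, 0.05% fatty-acid-free BSA, for 90 min at 30 °C, then filtered. Nonspecific binding was set with 10 μM unlabeled CP-55,940. Ki came from one-site fits. Mean ± SEM, ≥3 experiments in duplicate.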

**Q.** `O=C(c1cn(CC2CCOCC2)c2ccccc12)C12CC3CC(CC(C3)O1)C2` was tested. Which Ratio Ki did it give?
**A.** Its Ratio Ki is 91.

**Q.** How did the Ratio Ki turn out when `CCCCCn1cc(C(=O)C2C(C)(C)C2(C)C)c2ccccc21` was run?
**A.** Its Ratio Ki is 83.

**Q.** With `O=C(c1cn(CC2CCOCC2)c2ccccc12)C12CC3CC(CC1C3)C2` as the compound, how does the Ratio Ki read?
**A.** Its Ratio Ki is 35.

**Q.** With `O=C(c1cn(CCN2CCOCC2)c2ccccc12)C12CC3CC(CC1C3)C2` as the compound, how does the Ratio Ki read?
**A.** Its Ratio Ki is over 435.

**Q.** Which Ratio Ki does the source give for `O=C(c1cn(CC2CCOCC2)c2ccccc12)[C@@H]1CC12CCCCC2` here?
**A.** The Ratio Ki was 24.

**Q.** How did the Ratio Ki turn out when `CC1(C)C(C(=O)c2cn(CCCC(F)(F)F)c3ccccc23)C1(C)C` was run?
**A.** The Ratio Ki was 167.

**Q.** `CC1(C)C(C(=O)c2cn(CCc3ccsc3)c3ccccc23)C1(C)C` was tested. Which Ratio Ki did it give?
**A.** The Ratio Ki was 82.

**Q.** How did the Ratio Ki turn out when `CC1(C)C(C(=O)c2cn(CCC3CCOCC3)c3ccccc23)C1(C)C` was run?
**A.** The Ratio Ki was 33.

**Q.** Which Ratio Ki does the source give for `CC1(C(=O)c2cn(CC3CCOCC3)c3ccccc23)CC1(Cl)Cl` (stereo not given) here?
**A.** Its Ratio Ki is 19.

**Q.** How did the Ratio Ki turn out when `CC1(C)C(C(=O)c2cn(Cc3cccnc3)c3ccccc23)C1(C)C` was run?
**A.** The Ratio Ki was 68.

**Q.** For `CC1(C)C(C(=O)c2cn(C[C@H]3CCCO3)c3ccccc23)C1(C)C`, which Ratio Ki is on record?
**A.** The Ratio Ki was 189.

**Q.** With `O=C(c1cn(CCN2CCOCC2)c2ccccc12)C1CCCCCC1` as the compound, how does the Ratio Ki read?
**A.** Its Ratio Ki is 33.

**Q.** With `CCCCn1cc(C(=O)C2C(C)(C)C2(C)C)c2ccccc21` as the compound, how does the Ratio Ki read?
**A.** The Ratio Ki was 46.

What follows are compounds tested against T1, Cannabinoid receptor 2 (assay: Agonist activity at human recombinant CB2 receptor expressed in HEK293 cells coexpressing Galphaq/o5 assessed as calcium mobilization by FLIPR assay). Conditions: not given.
Format: functional, cell-based
In short: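 HEK cells stably coexpressing human CB2 and chimeric Gαq/o5 were seeded at 75 000 cells/well the day before and loaded with no-wash calcium dye. Mean ± SEM, ≥3 experiments in duplicate.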

**Q.** With `O=C(c1cn(CC2CCOCC2)c2ccccc12)C12CC3CC(CC(C3)O1)C2` as the compound, how does the EC50 read?
**A.** The EC50 was 8 nM.

**Q.** Which EC50 does the source give for `CCCCCn1cc(C(=O)C2C(C)(C)C2(C)C)c2ccccc21` here?
**A.** The EC50 was 29 nM.

**Q.** For `O=C(c1cn(CC2CCOCC2)c2ccccc12)C12CC3CC(CC1C3)C2`, which EC50 is on record?
**A.** The EC50 was 7 nM.

**Q.** `O=C(c1cn(CCN2CCOCC2)c2ccccc12)C12CC3CC(CC1C3)C2` was tested. Which EC50 did it give?
**A.** Its EC50 is 68 nM.

**Q.** For `O=C(c1cn(CC2CCOCC2)c2ccccc12)[C@@H]1CC12CCCCC2`, which EC50 is on record?
**A.** The EC50 was 14 nM.

**Q.** With `CC1(C)C(C(=O)c2cn(CCCC(F)(F)F)c3ccccc23)C1(C)C` as the compound, how does the EC50 read?
**A.** Its EC50 is 6 nM.

**Q.** With `CC1(C)C(C(=O)c2cn(CCc3ccsc3)c3ccccc23)C1(C)C` as the compound, how does the EC50 read?
**A.** Its EC50 is 70 nM.

**Q.** `CC1(C)C(C(=O)c2cn(CCC3CCOCC3)c3ccccc23)C1(C)C` was tested. Which EC50 did it give?
**A.** Its EC50 is 15 nM.

**Q.** `CC1(C(=O)c2cn(CC3CCOCC3)c3ccccc23)CC1(Cl)Cl` (stereo not given) was tested. Which EC50 did it give?
**A.** The EC50 was 782 nM.

**Q.** How did the EC50 turn out when `CC1(C)C(C(=O)c2cn(Cc3cccnc3)c3ccccc23)C1(C)C` was run?
**A.** The EC50 was 75 nM.

**Q.** With `CC1(C)C(C(=O)c2cn(C[C@H]3CCCO3)c3ccccc23)C1(C)C` as the compound, how does the EC50 read?
**A.** The EC50 was 11 nM.

**Q.** For `O=C(c1cn(CCN2CCOCC2)c2ccccc12)C1CCCCCC1`, which EC50 is on record?
**A.** The EC50 was 31 nM.

**Q.** For `CCCCn1cc(C(=O)C2C(C)(C)C2(C)C)c2ccccc21`, which EC50 is on record?
**A.** Its EC50 is 5 nM.

The compounds below were run against T1, Cannabinoid receptor 2 (assay: Agonist activity at human recombinant CB2 receptor expressed in HEK293 cells coexpressing Galphaq/o5 assessed as calcium mobilization by FLIPR assay relative to CP-55940). Conditions: not given.
Format: functional, cell-based
In short: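 HEK cells stably coexpressing human CB2 and chimeric Gαq/o5 were seeded at 75 000 cells/well the day before and loaded with no-wash calcium dye. […] Mean ± SEM, ≥3 experiments in duplicate.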

**Q.** For `O=C(c1cn(CC2CCOCC2)c2ccccc12)C12CC3CC(CC(C3)O1)C2`, which Activity is on record?
**A.** The Activity was 97%.

**Q.** `CCCCCn1cc(C(=O)C2C(C)(C)C2(C)C)c2ccccc21` was tested. Which Activity did it give?
**A.** Its Activity is 93%.

**Q.** For `O=C(c1cn(CC2CCOCC2)c2ccccc12)C12CC3CC(CC1C3)C2`, which Activity is on record?
**A.** The Activity was 93%.

**Q.** `O=C(c1cn(CCN2CCOCC2)c2ccccc12)C12CC3CC(CC1C3)C2` was tested. Which Activity did it give?
**A.** Its Activity is 66%.

**Q.** Which Activity does the source give for `O=C(c1cn(CC2CCOCC2)c2ccccc12)[C@@H]1CC12CCCCC2` here?
**A.** The Activity was 86%.

**Q.** For `CC1(C)C(C(=O)c2cn(CCCC(F)(F)F)c3ccccc23)C1(C)C`, which Activity is on record?
**A.** The Activity was 104%.

**Q.** Which Activity does the source give for `CC1(C)C(C(=O)c2cn(CCc3ccsc3)c3ccccc23)C1(C)C` here?
**A.** Its Activity is 108%.

**Q.** With `CC1(C)C(C(=O)c2cn(CCC3CCOCC3)c3ccccc23)C1(C)C` as the compound, how does the Activity read?
**A.** The Activity was 90%.

**Q.** `CC1(C(=O)c2cn(CC3CCOCC3)c3ccccc23)CC1(Cl)Cl` (stereo not given) was tested. Which Activity did it give?
**A.** Its Activity is 32%.

**Q.** `CC1(C)C(C(=O)c2cn(Cc3cccnc3)c3ccccc23)C1(C)C` was tested. Which Activity did it give?
**A.** Its Activity is 103%.

**Q.** For `CC1(C)C(C(=O)c2cn(C[C@H]3CCCO3)c3ccccc23)C1(C)C`, which Activity is on record?
**A.** Its Activity is 99%.

**Q.** Which Activity does the source give for `O=C(c1cn(CCN2CCOCC2)c2ccccc12)C1CCCCCC1` here?
**A.** The Activity was 48%.

**Q.** How did the Activity turn out when `CCCCn1cc(C(=O)C2C(C)(C)C2(C)C)c2ccccc21` was run?
**A.** Its Activity is 102%.
